Source: ChEMBL document CHEMBL1681731, “Synthesis, in vitro anti-inflammatory and cytotoxic evaluation, and mechanism of action studies of 1-benzoyl-β-carboline and 1-benzoyl-3-carboxy-β-carboline derivatives” (Bioorg Med Chem, 2011)
Activity calls are given as the source filed them. The rule behind the calls is not given here.

How the values were obtained:
[1] = system: RAW264.7; assay: Antiinflammatory activity against mouse RAW264.7 cells assessed as reduction of lipopolysaccharide/interferon-gamma induced PGE2 production at 1 uM by EIA; type: functional
In short: (§1)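 RAW 264.7 macrophages (passages 9–20) stimulated with LPS/IFN-γ; compound tested at 1, 3 and 10 µM. Supernatant PGE2 measured by competitive EIA: anti-PGE2 antibody plus peroxidase-PGE2 tracer, 1 h RT; TMB/H2O2 30 min; H2SO4 stop; A450. Results given as % inhibition.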

[2] = system: KB; assay: Cytotoxicity activity against human KB cells assessed as growth inhibition at 10 ug/ml after 72 hrs sulforhodamine B assay; type: functional
In short: (§2)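 Cells kept in RPMI-1640/10% FBS with antibiotics at 37 °C, 5% CO2. Trypsinized cells seeded and given compound from DMSO-diluted stock. Incubated 72 h, then fixed with 10% TCA. Stained 10 min with 0.4% sulforhodamine B in 1% HOAc, washed, dye dissolved in 10 mM Trizma. A515 read; growth relative to net protein increase of controls.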

[3] = Cytotoxicity activity against human KBVIN cells assessed as growth inhibition at 10 ug/ml after 72 hrs sulforhodamine B assay; type: functional; in short: as §2
[4] = system: RAW264.7; assay: Antiinflammatory activity against mouse RAW264.7 cells assessed as reduction of lipopolysaccharide/interferon-gamma induced PGE2 production at 3 uM after 18 hrs; type: functional; details: RAW264.7, 18 h; in short: as §1
[5] = system: A549; assay: Cytotoxicity activity against human A549 cells assessed as growth inhibition at 10 ug/ml after 72 hrs sulforhodamine B assay; type: functional; details: A549, 72 h; in short: as §2
[6] = (§3) Cytotoxicity against mouse […] cells by MTT assay; type: functional
In short: (§4)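 Viability of RAW 264.7 cells taken as mitochondrial reduction of MTT to formazan. Formazan read at OD550.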

[7] = system: Radical scavenging activity; assay: Antioxidant activity assessed as residual DPPH radical scavenging activity; type: functional
[8] = Antiinflammatory activity against human neutrophil assessed as inhibition of N-formyl-l-methionyl phenylalanine/cytochalasin B-induced superoxide anion generation by spectrophotometry; type: functional, cell-based
In short: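 Ferricytochrome c (0.5 mg/mL) reduction, SOD-inhibitable, with 1 mM Ca2+. Neutrophils (6 × 10^5 cells/mL) equilibrated 2 min at 37 °C, then drug or 0.1% DMSO for 5 min. Cytochalasin B 1 µg/mL preincubation, then 100 nM FMLP for 3 min. A550 monitored continuously with stirring. IC50 computed; mean ± SEM, n = 3.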

[9] = Antiinflammatory activity against mouse […] cells assessed as inhibition of lipopolysaccharide/interferon-gamma induced nitric oxide production; type: functional, cell-based; details: Mus musculus; read-out: EC50
In short: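 RAW 264.7 cells in DMEM/10% FCS, passages 9–20. Nitrite induced by LPS (1 µg/mL) plus IFN-γ (50 U/mL) for 18 h with or without compound. Griess reagent (1% sulfanilamide, 0.1% naphthylenediamine in 5% H3PO4) read at OD550. EC50 calculated.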

[10] = Antiinflammatory activity against human neutrophil assessed as inhibition of N-formyl-l-methionyl phenylalanine/cytochalasin B-induced elastase release; type: functional, cell-based
In short: (§5)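 Neutrophils (6 × 10^5/mL) supplemented with 100 µM MeO-Suc-Ala-Ala-Pro-Val-p-nitroanilide, equilibrated 2 min at 37 °C, then given drug or 0.1% DMSO vehicle for 5 min. Activated with 100 nM FMLP plus 0.5 µg/mL cytochalasin B. Absorbance at 405 nm followed continuously. Release expressed as percent of drug-free activated control. IC50 computed; mean ± SEM, n = 3.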

[11] = system: RAW264.7; assay: Antiinflammatory activity against mouse RAW264.7 cells assessed as reduction of lipopolysaccharide/interferon-gamma induced PGE2 production at 10 uM after 18 hrs; type: functional; details: RAW264.7, 18 h; in short: as §1
[12] = system: DU-145; assay: Cytotoxicity activity against human DU145 cells assessed as growth inhibition at 10 ug/ml after 72 hrs sulforhodamine B assay; type: functional; details: DU-145, 72 h; in short: as §2
[13] = Therapeutic index, ratio of CC50 for mouse […] cells to EC50 for inhibition of lipopolysaccharide/interferon-gamma induced nitric oxide production in mouse […] cells; type: cell-based; details: read-out: TI
[14] = species on record: Mus musculus; assay: as §3; type: functional; in short: as §4
[15] = Antiinflammatory activity against cytochalasin B pretreated human neutrophil assessed as inhibition of elastase release; type: functional; in short: as §5
[16] = system: Neutrophil; assay: Antiinflammatory activity against human neutrophil assessed as inhibition of N-formyl-l-methionyl phenylalanine-induced phosphorylation of AKT by Western blot analysis; type: functional, cell-based
In short: (§6)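 Neutrophils given drug for 5 min at 37 °C, then FMLP (0.1 µM) for 0.5 min. Stopped on ice and centrifuged at 4 °C. Pellets lysed in HEPES pH 7.4 Triton buffer with phosphatase and protease inhibitors; 14,000 g 20 min spin. Lysate proteins run on 12% SDS-PAGE, immunoblotted, detected by ECL.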

[17] = system: Neutrophil; assay: Antiinflammatory activity against human neutrophil assessed as inhibition of N-formyl-l-methionyl phenylalanine-induced phosphorylation of JNK by Western blot analysis; type: functional, cell-based; in short: as §6
[18] = system: RAW264.7; assay: Inhibition of lipopolysaccharide/interferon gamma-induced iNOS expression in mouse RAW264.7 cells by Western blot analysis; type: functional, cell-based
In short: (§7)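 RAW 264.7 cells lysed in ice-cold RIPA buffer (25 mM Tris–HCl pH 7.2, SDS, Triton, deoxycholate, protease/phosphatase inhibitors). Protein assayed, run on 7.5% SDS-PAGE and transferred to nitrocellulose. Probed for iNOS or COX2 with HRP-anti-IgG secondary, detected by ECL. Blot re-probed for α-tubulin.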

[19] = system: RAW264.7; assay: Inhibition of lipopolysaccharide/interferon gamma-induced COX2 expression in mouse RAW264.7 cells by Western blot analysis; type: functional, cell-based; in short: as §7

SMILES	IC50 [8] [µM]	EC50 [9] [µM]	IC50 [10] [µM]	inhibition at 1 µM [1] [%]	GI50 [2] [µM]	GI50 [3] [µM]	inhibition at 3 µM [4] [%]	GI50 [5] [µM]	CC50 [6] [µM]	Activity [7]	inhibition at 10 µM [11] [%]	GI50 [12] [µM]	selectivity ratio [13]	CC50 [14]	INH [15] [µM]	inhibition [16]	inhibition [17]	Activity [18]	Activity [19]
O=C(O)c1cc2c([nH]c3ccccc32)c(C(=O)c2ccccc2[N+](=O)[O-])n1	17.6	2.88	13.2	0	> 40	> 40	97	> 40	12.8	inactive	100	> 40	4						
CC(=O)c1nccc2c1[nH]c1ccccc12	5.03	6.65	> 30	0	> 40	> 40	0	> 40			59	> 40		Non-toxic					
COc1cccc(C(=O)c2nccc3c2[nH]c2ccccc23)c1	> 30	2.96		0	> 40	> 40	71	> 40	16.3		98	> 40	6		13.2				
CC(=O)c1nc(C(=O)O)cc2c1[nH]c1ccccc12	> 30	0.25	> 30	0	> 40	> 40	0	> 40			0	> 40		Non-toxic					
Cc1ccc(C(O)c2nccc3c2[nH]c2ccccc23)cc1 (stereo not given)	> 30	4.94	> 30	15	20.6	9.29	29	26.6				13.8	> 100	Non-toxic					
Cc1cccc(C(=O)c2nccc3c2[nH]c2ccccc23)c1	> 30	0.2	> 30	97	> 40	> 40	100	> 40	23.7			> 40	120					Active	Active
O=C(O)c1cc2c([nH]c3ccccc32)c(C(=O)c2ccccc2Br)n1	5.33	6.96	3.07	0	> 40	> 40	78	> 40	524	inactive	96	> 40	75						

Now from value to compound, other results behind:

IC50 [8] [µM]	EC50 [9] [µM]	IC50 [10] [µM]	SMILES	inhibition at 1 µM [1] [%]	GI50 [2] [µM]	GI50 [3] [µM]	inhibition at 3 µM [4] [%]	GI50 [5] [µM]	CC50 [6] [µM]	Activity [7]	inhibition at 10 µM [11] [%]	GI50 [12] [µM]	selectivity ratio [13]	CC50 [14]	INH [15] [µM]	inhibition [16]	inhibition [17]	Activity [18]	Activity [19]
16.1	0.23	10.4	COc1ccc(C(=O)c2nc(C(=O)O)cc3c2[nH]c2ccccc23)cc1	28	> 40	> 40	98	> 40	43.1	inactive		> 40	187						
2.05	0.57	2.78	O=C(O)c1cc2c([nH]c3ccccc32)c(C(=O)c2cccc(Br)c2)n1	100	> 40	> 40	100	> 40	29.4	inactive		> 40	51			Active	Active	Active	Active
17.7	3.65	13.4	O=C(O)c1cc2c([nH]c3ccccc32)c(C(=O)c2ccccc2)n1	0	> 40	> 40	12	> 40	564	inactive	90	> 40	155						
6.65	2.94	6.21	O=C(O)c1cc2c([nH]c3ccccc32)c(C(=O)c2ccc([N+](=O)[O-])cc2)n1	0	> 40	> 40	92	> 40	15	inactive	100	> 40	5						
5.36	2.58	14.8	Cc1ccccc1C(=O)c1nc(C(=O)O)cc2c1[nH]c1ccccc12	0	> 40	> 40	82	> 40		inactive	100	> 40	> 2000						
